Measured values collected from several papers.
MKNK2: MAP kinase-interacting serine/threonine-protein kinase 2 (MKNK2, Homo sapiens, UniProt Q9HBH9)
NPSR1: Neuropeptide S receptor (NPSR1, Homo sapiens, UniProt Q6W5P4)
Dual specificity calcium/calmodulin-dependent 3',5'-cyclic nucleotide phosphodiesterase 1B: Dual specificity calcium/calmodulin-dependent 3',5'-cyclic nucleotide phosphodiesterase 1B (Homo sapiens, UniProt Q01064)
GRM3: Metabotropic glutamate receptor 3 (GRM3, Homo sapiens, UniProt Q14832)
Aldo-keto reductase family 1 member A1: Aldo-keto reductase family 1 member A1 (Rattus norvegicus, UniProt P51635)
PTPN12: Tyrosine-protein phosphatase non-receptor type 12 (PTPN12, Homo sapiens, UniProt Q05209)
SLC6A2: Sodium-dependent noradrenaline transporter (SLC6A2, Homo sapiens, UniProt P23975)
TPR: Trypanothione reductase (TPR, Trypanosoma cruzi, UniProt P28593)
Fructose-1,6-bisphosphatase 1 G27P: Fructose-1,6-bisphosphatase 1 (Mus musculus, UniProt Q9QXD6, G27P)

| Compound | target | read-out | mode | technique | pH | setting | IC50 [µM] |
| --- | --- | --- | --- | --- | --- | --- | --- |
| CN1CCN(c2ccc(Nc3ncc4cc(C#N)c(=O)n(C5CCCC5)c4n3)cc2)CC1 | MKNK2 | enzyme activity | inhibitor |  |  |  | 4.41 |
| COc1ccc(C2c3c(ncn(CCCc4ccccc4)c3=N)Oc3ccc4ccccc4c32)cc1OC (stereo not drawn) | NPSR1 | calcium signal | antagonist |  |  |  | > 30 |
| Cc1nn2c(-c3c(C)nn(C)c3-c3ccc(C(F)(F)F)cc3)nc(CO)c2c(=O)[nH]1 | Dual specificity calcium/calmodulin-dependent 3',5'-cyclic nucleotide phosphodiesterase 1B | enzyme activity | inhibitor |  |  |  | 5.26 |
| O=C1NC(=O)/C(=C/c2ccc(OCCNc3nc4c(cnn4C4CCCC4)c(=O)[nH]3)c(F)c2)S1 | Dual specificity calcium/calmodulin-dependent 3',5'-cyclic nucleotide phosphodiesterase 1B | enzyme activity | inhibitor |  |  |  | 0.0065 |
| COc1ccc(-c2cc(C(N)=O)ncc2OCc2ccc(OC)nc2)c(F)c1 | GRM3 | ion flux | antagonist |  |  |  | > 10 |
| COc1cccc(C2c3c(ncn(-c4ccccc4OC)c3=N)Oc3ccc4ccccc4c32)c1 (stereo not drawn) | NPSR1 | calcium signal | antagonist |  |  |  | 1.1 |
| COc1ccc2nc(/N=C3/NC(=O)C(=Cc4cc(I)c(O)c(OC)c4)S3)sc2c1 | Aldo-keto reductase family 1 member A1 | enzyme activity | inhibitor | absorbance | pH 7.2 |  | > 50 |
| CSc1ccc(/C=C2/C(C)=C(CC(=O)O)c3cc(F)ccc32)cc1 | Dual specificity calcium/calmodulin-dependent 3',5'-cyclic nucleotide phosphodiesterase 1B | enzyme activity | inhibitor |  |  |  | > 100 |
| O=C1c2ccccc2C(=O)c2c(O)c(O)cc(O)c21 | PTPN12 | enzyme activity | inhibitor | fluorescence |  |  | 7 |
| COc1cccc(C2c3c(ncn(-c4cccc(C#N)c4)c3=N)Oc3ccc4ccccc4c32)c1 (stereo not drawn) | NPSR1 | calcium signal | antagonist |  |  |  | 4.38 |
| Cc1cnc(-c2ccc(-c3ccc(NC(=O)Nc4c(F)cc(F)cc4F)cc3F)c3c2C(=O)NC3)[nH]1 | Serine/threonine-protein kinase 10 (STK10, Homo sapiens, UniProt O94804) | enzyme activity | inhibitor |  |  |  | 0.0433 |
| COc1ccc2nc(/N=C3/NC(=O)C(=Cc4cc(OC)c(O)c(OC)c4)S3)sc2c1 | Aldo-keto reductase family 1 member A1 | enzyme activity | inhibitor | absorbance | pH 7.2 |  | 42.1 |
| O=C1c2ccccc2-c2cccc3cccc1c23 | PTPN12 | enzyme activity | inhibitor |  |  |  | > 150 |
| O=c1[nH]c(=S)n(Cc2ccc(Cl)cc2CNCC(F)(F)F)c2cc[nH]c12 | Myeloperoxidase (MPO, Homo sapiens, UniProt P05164) | enzyme activity | inhibitor |  |  |  | 0.035 |
| Clc1ccc(C(c2ccccc2)c2nnnn2CCCCN2CCN(CCCc3ccccc3)CC2)cc1 (stereo not drawn) | SLC6A2 | transporter uptake | inhibitor |  |  |  | 0.745 |
| ClCCOC(c1ccccc1)c1ccccc1 | TPR | enzyme activity | inhibitor | absorbance |  |  | 82.9 |
| O=P(O)(O)OC[C@H]1O[C@@](CO)(OP(=O)(O)O)[C@@H](O)[C@@H]1O | Fructose-1,6-bisphosphatase 1 G27P | enzyme activity | inhibitor |  |  |  | 1.52 |
| BrCCCc1ccccc1 | TPR | enzyme activity | inhibitor | absorbance |  |  | > 100 |
| COc1ccc(-c2cc(C(N)=O)ncc2OCc2ccnc(F)c2)c(F)c1 | GRM3 | ion flux | antagonist |  |  |  | > 10 |
| Nc1nccc2cc(CNC(=O)c3cnn(Cc4ccc(Cn5ccccc5=O)cc4)c3)ccc12 | Plasma kallikrein (KLKB1, Homo sapiens, UniProt P03952) | enzyme activity | inhibitor |  |  | with preincubation | 0.00059 |
| N=c1c2c(ncn1-c1ccccc1)Oc1ccc3ccccc3c1C2c1ccc2c(c1)CCO2 (stereo not drawn) | NPSR1 | cAMP | antagonist | TR-FRET |  |  | 3.07 |
| Fc1ccc(C(c2ccc(F)cc2)c2nnnn2CCCCN2CCC(c3ccccc3)CC2)cc1 | SLC6A2 | transporter uptake | inhibitor |  |  |  | 0.675 |
| COc1ccc2nc(/N=C3/NC(=O)C(=Cc4ccc(O)cc4)S3)sc2c1 | Aldo-keto reductase family 1 member A1 | enzyme activity | inhibitor | absorbance | pH 7.2 |  | 1.24 |
| N=c1c2c(ncn1Cc1ccccc1)Oc1ccc3ccccc3c1C2c1ccccc1 (stereo not drawn) | NPSR1 | cAMP | antagonist | TR-FRET |  |  | 3.07 |
| Fc1ccc(C(c2ccc(F)cc2)c2nnnn2CCCCN2CCC(Cc3ccccc3)CC2)cc1 | SLC6A2 | transporter uptake | inhibitor |  |  |  | 0.298 |
| COc1ccccc1C1c2c(ncn(-c3ccccc3)c2=N)Oc2ccc3ccccc3c21 (stereo not drawn) | NPSR1 | calcium signal | antagonist |  |  |  | 5.52 |
| CN[C@H]1CC[C@@H](c2ccc(Cl)c(Cl)c2)c2ccccc21 | PTPN12 | enzyme activity | inhibitor | fluorescence |  |  | 55 |

| Compound | target | read-out | mode | technique | pH | setting | IC50 [µM] |
| --- | --- | --- | --- | --- | --- | --- | --- |
| CCN(CC)CCn1c(=N)n(CCOc2ccccc2)c2ccccc21 | TPR | enzyme activity | inhibitor |  |  |  | ≤ 10 |
| CN(C)CCCN1c2ccccc2Sc2ccc(Cl)cc21 | TPR | enzyme activity | inhibitor | absorbance |  |  | 6.32 |
| Cc1ccc(C(O)Cn2c(=N)n(CCN3CCCCC3)c3ccccc32)cc1 (stereo not drawn) | TPR | enzyme activity | inhibitor |  |  |  | ≤ 10 |
| O=S(=O)(Nc1nc2cc(Cl)ccc2o1)c1cc(Cl)ccc1Cl | Fructose-1,6-bisphosphatase 1 G27P | enzyme activity | inhibitor |  |  |  | > 100 |
| O=C(O)C1=CC(=C(c2ccc(O)c(C(=O)O)c2)c2ccc(O)c(C(=O)O)c2)C=CC1=O | TPR | enzyme activity | inhibitor | absorbance |  |  | 0.176 |
| COc1ccc(-c2cc(C(N)=O)ncc2OCc2ccnc(OC)c2)c(F)c1 | GRM3 | ion flux | antagonist |  |  |  | > 10 |
| O=C(Oc1cc(O)cc2c1C[C@@H](OC(=O)c1cc(O)c(O)c(O)c1)[C@@H](c1cc(O)c(O)c(O)c1)O2)c1cc(O)c(O)c(O)c1 | PTPN12 | enzyme activity | inhibitor |  |  |  | 0.02 |
| c1ccc(CCC2CCN(CCCCn3nnnc3C(c3ccccc3)c3ccccc3)CC2)cc1 | SLC6A2 | transporter uptake | inhibitor |  |  |  | 0.274 |
| N=c1c2c(ncn1-c1ccccc1)Oc1ccc3ccccc3c1C2c1ccc2c(c1)OCCO2 (stereo not drawn) | NPSR1 | cAMP | antagonist | TR-FRET |  |  | 3.07 |
| CCN(CC)CCOc1ccc2c(c1)C(=O)c1cc(OCCN(CC)CC)ccc1-2 | Cholinesterase (BCHE, Homo sapiens, UniProt P06276) | enzyme activity | inhibitor |  |  |  | > 50 |
| N=c1n(CCN2CCCCC2)c2ccccc2n1CC(O)COc1ccccc1 (stereo not drawn) | TPR | enzyme activity | inhibitor |  |  |  | ≤ 10 |
| C=CC(=O)Nc1cc(Nc2nccc(Nc3cc(Cl)c(F)cc3C(C)(C)O)n2)c(OC)cc1N1CC[C@@H](N(C)C)C1 | MKNK2 | enzyme activity | inhibitor |  |  | with preincubation | 1.03 |
| Clc1ccc(C(c2ccccc2)c2nnnn2CCCN2CCC(CCCc3ccccc3)CC2)cc1 (stereo not drawn) | SLC6A2 | transporter uptake | inhibitor |  |  |  | 0.527 |
| Nc1c(Cl)cccc1C(=O)Nc1ccccc1C(=O)O | srtA (Staphylococcus aureus, UniProt Q2FV99) | enzyme activity | inhibitor |  |  |  | 59.7 |
| c1ccc(CCC2CCN(CCCn3nnnc3C(c3ccccc3)c3ccccc3)CC2)cc1 | SLC6A2 | transporter uptake | inhibitor |  |  |  | 0.41 |
| COc1ccc(-c2cc(C(N)=O)ncc2OCc2ccc(F)nc2)c(F)c1 | GRM3 | ion flux | antagonist |  |  |  | > 10 |
| COc1ccc(/C=C2\SC(=Nc3nc4ccc(OC)cc4s3)NC2=O)cc1 | Aldo-keto reductase family 1 member A1 | enzyme activity | inhibitor | absorbance | pH 7.2 |  | 4.21 |
| COc1ccc2c(Oc3ccc4c(C(=O)Nc5ccccc5N)cccc4c3)ccnc2c1 | Tyrosine-protein kinase Fgr (FGR, Homo sapiens, UniProt P09769) | enzyme activity | inhibitor |  |  |  | > 0.5 |
| COc1cccc(C2c3c(ncn(-c4ccc(F)cc4)c3=N)Oc3ccc4ccccc4c32)c1 (stereo not drawn) | NPSR1 | calcium signal | antagonist |  |  |  | 3.48 |
| CCN(CC)CCn1c(=N)n(CC(=O)c2ccc(C)cc2)c2ccccc21 | TPR | enzyme activity | inhibitor |  |  |  | ≤ 10 |
| O=C(O)c1cc(O)c2c(c1)[C@H]([C@H]1c3cc(C(=O)O)cc(O)c3C(=O)c3c(O[C@@H]4O[C@H](CO)[C@@H](O)[C@H](O)[C@H]4O)cccc31)c1cccc(O[C@@H]3O[C@H](CO)[C@@H](O)[C@H](O)[C@H]3O)c1C2=O | PTPN12 | enzyme activity | inhibitor |  |  |  | 0.2 |
| OC[C@@H]1[C@@H](O)[C@H](O)[C@@H](O)[C@@H]2O[C@H]12 | bglA (Thermotoga maritima, UniProt Q08638) | enzyme activity | inhibitor |  | pH 6.8 | with preincubation | 0.37 |
| OC1c2ccccc2CCc2ccccc21 | TPR | enzyme activity | inhibitor | absorbance |  |  | > 100 |
| COc1ccc(-c2cc(C(N)=O)ncc2OCc2ccnc(C)c2)c(F)c1 | GRM3 | ion flux | antagonist |  |  |  | > 10 |
| Clc1ccc2c(c1)N(CCCN1CCN(CCCc3ccccc3)CC1)c1ccccc1S2 | TPR | enzyme activity | inhibitor | absorbance |  |  | 0.75 |
| COc1ccc(-c2cc(C(N)=O)ncc2OCc2ccn(C)n2)c(F)c1 | GRM3 | ion flux | antagonist |  |  |  | > 10 |
| Cc1ccc(C(=O)Nc2ccc(S(=O)(=O)O)c3cc(S(=O)(=O)O)cc(S(=O)(=O)O)c23)cc1NC(=O)c1cccc(NC(=O)Nc2cccc(C(=O)Nc3cc(C(=O)Nc4ccc(S(=O)(=O)O)c5cc(S(=O)(=O)O)cc(S(=O)(=O)O)c45)ccc3C)c2)c1 | PTPN12 | enzyme activity | inhibitor | fluorescence |  |  | 27 |
